In ChEMBL document CHEMBL1128248, “C-9 and N-substituted analogs of cis-(3aR)-(-)-2,3,3a,4,5,9b-hexahydro-3- propyl-1H-benz[e]indole-9-carboxamide: 5-HT1A receptor agonists with various degrees of metabolic stability” (J Med Chem, 1995):
The source made the active and inactive calls. The calls are words filed in the database; no cut-off is given here.

How the values were obtained:
Rattus norvegicus [1] = species on record: Rattus norvegicus; experiment: (§1) In vitro metabolic stability of the test compound was evaluated after incubation in the presence of freshly isolated rat hepatocytes; assay type: functional, Hepatocyte; set-up: reference not given here
In short: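 Rat hepatocytes were isolated by modified collagenase perfusion and incubated as suspensions (5 million cells/mL) with each compound at three concentrations. Parent loss was followed by HPLC. Initial rates gave apparent Vmax and Km by direct linear plot, with CLint = Vmax/Km. Stability is expressed relative to a reference compound incubated at the same time.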

[2] = target: T1, 5-hydroxytryptamine receptor 1A (Rattus norvegicus, UniProt P19327); experiment: In vitro displacement of radioactively labeled ligand [3H]8-OH-DPAT from 5-hydroxytryptamine 1A receptor site in CHO cells; assay type: cell-based
T1 sequence (P19327 whole entry): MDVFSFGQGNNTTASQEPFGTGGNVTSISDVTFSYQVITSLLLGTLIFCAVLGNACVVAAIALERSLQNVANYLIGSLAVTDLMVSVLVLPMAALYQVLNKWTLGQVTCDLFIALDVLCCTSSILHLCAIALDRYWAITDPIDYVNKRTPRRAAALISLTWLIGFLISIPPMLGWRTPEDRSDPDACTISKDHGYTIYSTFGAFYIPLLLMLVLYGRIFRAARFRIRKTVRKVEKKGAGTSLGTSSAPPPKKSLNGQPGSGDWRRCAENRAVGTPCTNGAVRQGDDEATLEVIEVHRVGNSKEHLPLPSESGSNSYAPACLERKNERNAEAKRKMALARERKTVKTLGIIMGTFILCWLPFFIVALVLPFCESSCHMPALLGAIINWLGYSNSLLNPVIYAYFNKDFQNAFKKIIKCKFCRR

D(2) dopamine receptor = D(2) dopamine receptor (Rattus norvegicus, UniProt P61169); experiment: Displacement of [3H]U-86170 from Dopamine receptor D2
Chain of D(2) dopamine receptor (P61169 whole entry): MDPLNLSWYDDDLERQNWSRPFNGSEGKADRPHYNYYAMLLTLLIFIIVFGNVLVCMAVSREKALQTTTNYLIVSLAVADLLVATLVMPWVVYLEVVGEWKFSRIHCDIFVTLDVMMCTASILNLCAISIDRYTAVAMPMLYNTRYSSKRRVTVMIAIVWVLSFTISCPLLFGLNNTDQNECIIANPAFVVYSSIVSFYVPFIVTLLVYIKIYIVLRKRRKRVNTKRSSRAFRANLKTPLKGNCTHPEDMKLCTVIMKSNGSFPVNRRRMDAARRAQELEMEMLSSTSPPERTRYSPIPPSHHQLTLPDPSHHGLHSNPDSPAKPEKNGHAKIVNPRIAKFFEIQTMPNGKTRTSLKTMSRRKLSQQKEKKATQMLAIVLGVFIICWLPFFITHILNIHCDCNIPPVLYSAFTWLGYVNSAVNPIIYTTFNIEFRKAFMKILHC
In short: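 Competition binding at cloned D2 receptors expressed in CHO-K1 cells, using the agonist [3H]U86170 (62 Ci/mmol, 2 nM) against 11 dilutions of test compound. IC50 was fitted to a one-site model by nonlinear least squares. Ki was obtained with the Cheng–Prusoff equation.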

Rattus norvegicus [3] = species on record: Rattus norvegicus; experiment: In vitro metabolic stability of the test compound was evaluated after incubation in the presence of freshly isolated rat hepatocytes; Metabolic stability NT = not tested; assay type: functional, Hepatocyte
In short: (§2)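 Rat hepatocytes were prepared by a modified collagenase perfusion method. Each compound was incubated at three concentrations in suspension at 5 million cells/mL. Initial rates were analysed by direct linear plot to give apparent Vmax and Km, and CLint = Vmax/Km. Rates were measured by HPLC and expressed relative to a reference compound incubated at the same time.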

Rattus norvegicus [4] = experiment: (§3) 5-HTP accumulation in limbic system was determined in vivo; assay type: functional
In short: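 Male Sprague–Dawley rats (200–300 g) pretreated with reserpine 5 mg/kg sc 18 h beforehand; test drug given sc in neck, 5 mL/kg, neutral pH. 5-HTP in limbic system measured by HPLC with electrochemical detection.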

Rattus norvegicus [5] = experiment: In vivo effects on DA (dopamine) synthesis in corps striatum was reported after subcutaneous administration to reserpinized rats; inactive at a dose of 50; assay type: functional, organism-based
In short: (§4)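 Male Sprague–Dawley rats (200–300 g) given reserpine 5 mg/kg sc 18 h before; compounds sc in neck region, 5 mL/kg. DOPA accumulation in striatum or cortex measured by HPLC with electrochemical detection.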

Rattus norvegicus [6] = experiment: postsynaptic effects was assessed by the increase in the locomotor activity (reversal of reserpine induced hypokinesia) during a 30 min period after subcutaneous administration using photocell motility meters at the dose of 50(micro M/kg); assay type: ADME, organism-based; details: in vivo, sc, 0.5 h
In short: (§5)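 Reserpine 5 mg/kg sc was given 18 h before testing to male Sprague–Dawley rats. Test drug was given sc in the neck, and rats were placed singly in photocell motility meters. Accumulated counts were recorded over 30 min (mean, n = 4), with gross behaviour observed throughout. Student's t test was applied.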

Rattus norvegicus [7] = experiment: in vivo effects on DA (dopamine) synthesis in cortex was reported after subcutaneous administration to reserpinized rats; inactive at a dose of 50; assay type: functional, organism-based; in short: as §4
Rattus norvegicus [8] = experiment: In vivo effects on DA (dopamine) synthesis in corps striatum was reported after subcutaneous administration to reserpinized rats; inactive at a dose of 100; assay type: functional, organism-based
Rattus norvegicus [9] = experiment: as §3; assay type: functional; remark: listed apart in the source
In short: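 Male Sprague–Dawley rats (200–300 g), pretreated with reserpine 5 mg/kg sc 18 h before. Test drug given sc. 5-HTP measured in limbic brain tissue by HPLC with electrochemical detection. Dose–response curves were built from four to six dose levels (n = 4) for each substance and brain area. ED50 reported in μmol/kg sc.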

Rattus norvegicus [10] = experiment: postsynaptic effects was assessed by the increase in the locomotor activity (reversal of reserpine induced hypokinesia) during a 30 min period after subcutaneous administration using photocell motility meters at the dose of 12.5(mic roM/kg); assay type: ADME, organism-based; details: in vivo, sc, 0.5 h; in short: as §5
Rattus norvegicus [11] = experiment: in vivo effects on DA (dopamine) synthesis in cortex was reported after subcutaneous administration to reserpinized rats; inactive at a dose of 100; assay type: functional, organism-based
Rattus norvegicus [12] = experiment: postsynaptic effects was assessed by the increase in the locomotor activity (reversal of reserpine induced hypokinesia) during a 30 min period after subcutaneous administration using photocell motility meters at the dose of 10(micro M/kg); assay type: ADME, organism-based; details: in vivo, sc, 0.5 h
In short: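 Male Sprague–Dawley rats got reserpine 5 mg/kg sc in the neck 18 h before testing. Compound was given sc in the neck (5 mL/kg), and rats were placed singly in photocell motility meters. Accumulated counts were recorded over 30 min, mean ± SEM, n = 4, with Student's t test against reserpinized controls. Testing ran 9 a.m.–1 p.m.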

Rattus norvegicus [13] = species on record: Rattus norvegicus; experiment: as §1; assay type: ADME, Hepatocyte; in short: as §2

Row | SMILES | Metabolic stability (Rattus norvegicus [1]) | Ki [2] [nM] | Ki (D(2) dopamine receptor) [nM] | further results
1 | COCCN1CC[C@H]2c3c(cccc3C(N)=O)CC[C@H]21 | 0.58 | 129 | > 1000 | 
2 | CC(C)=CCN1CC[C@H]2c3c(cccc3C(N)=O)CC[C@H]21 |  | 271 | > 1000 | Metabolic stability (Rattus norvegicus [3]): 0
3 | CC(C)CN1CC[C@H]2c3c(cccc3C(N)=O)CC[C@H]21 | 0.23 | 42 | > 1000 | 
4 | NC(=O)c1cccc2c1[C@@H]1CCN(CC3CC3)[C@@H]1CC2 | 0.5 | 8.3 | > 1000 | ED50 (Rattus norvegicus [4]): 1 µmol/kg; ED50 (Rattus norvegicus [5]): inactive; Locomotor activity (Rattus norvegicus [6]): 32; ED50 (Rattus norvegicus [7]): inactive
5 | ClCCCN1CC[C@H]2c3c(Br)cccc3CC[C@H]21 |  | 12 | 73 | 
6 | C=CCCN1CC[C@H]2c3c(cccc3C(N)=O)CC[C@H]21 | 0.33 | 82 | > 1000 | 
7 | CCN1CC[C@H]2c3c(cccc3C(N)=O)CC[C@H]21 | 1.5 | 23 | > 1000 | ED50 (Rattus norvegicus [8]): inactive; ED50 (Rattus norvegicus [9]): 2 µmol/kg; Locomotor activity (Rattus norvegicus [10]): 13; ED50 (Rattus norvegicus [11]): inactive
8 | C=CCN1CC[C@H]2c3c(Br)cccc3CC[C@H]21 |  | 1 | 3.2 | 
9 | CCCN(CCC)C(=O)c1cccc2c1[C@@H]1CCN(CCC)[C@@H]1CC2 |  | 434 | > 1000 | 
10 | CCCNC(=O)c1cccc2c1[C@@H]1CCN(CCC)[C@@H]1CC2 |  | 52 | > 1000 | Locomotor activity (Rattus norvegicus [12]): 58; ED50 (Rattus norvegicus [9]): 4 µmol/kg; ED50 (Rattus norvegicus [5]): inactive; ED50 (Rattus norvegicus [7]): inactive
11 | FCCCN1CC[C@H]2c3c(Br)cccc3CC[C@H]21 |  | 4.7 | 47 | 
12 | NC(=O)c1cccc2c1[C@@H]1CCN(CCCCl)[C@@H]1CC2 |  | 15 | > 1000 | Metabolic stability (Rattus norvegicus [13]): 0.22
13 | CN1CC[C@H]2c3c(Br)cccc3CC[C@H]21 |  | 24 | 41 | 
14 | CCCN1CC[C@H]2c3c(cccc3C(=O)NCc3ccccc3)CC[C@H]21 | 0.16 | 22 | > 1000 | ED50 (Rattus norvegicus [4]): 7 µmol/kg; Locomotor activity (Rattus norvegicus [10]): 41; ED50 (Rattus norvegicus [5]): inactive; ED50 (Rattus norvegicus [7]): inactive
15 | C=CCNC(=O)c1cccc2c1[C@@H]1CCN(CCC)[C@@H]1CC2 | 0.4 | 2.2 | > 1000 | ED50 (Rattus norvegicus [4]): 0.8 µmol/kg; ED50 (Rattus norvegicus [5]): inactive; Locomotor activity (Rattus norvegicus [6]): 82; ED50 (Rattus norvegicus [7]): inactive
